UCH37 inh = inhibitors of human UCH37 deubiquitinase, primary screen, biochemical, Ub-AMC cleavage, fluorescence | Ubiquitin carboxyl-terminal hydrolase isozyme L5 (Homo sapiens), Q9Y5K5 | purified proteasome/UCH37 | inhibition, % (test concentration not listed) | actives 0.33% (n = 330,000);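 active = mean inhibition over replicate wells above about 20%, limit read from the data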;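 also: 0% = compound-free wells with enzyme and 100% = wells lacking proteasome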
Target sequence (Q9Y5K5 whole entry, looked up): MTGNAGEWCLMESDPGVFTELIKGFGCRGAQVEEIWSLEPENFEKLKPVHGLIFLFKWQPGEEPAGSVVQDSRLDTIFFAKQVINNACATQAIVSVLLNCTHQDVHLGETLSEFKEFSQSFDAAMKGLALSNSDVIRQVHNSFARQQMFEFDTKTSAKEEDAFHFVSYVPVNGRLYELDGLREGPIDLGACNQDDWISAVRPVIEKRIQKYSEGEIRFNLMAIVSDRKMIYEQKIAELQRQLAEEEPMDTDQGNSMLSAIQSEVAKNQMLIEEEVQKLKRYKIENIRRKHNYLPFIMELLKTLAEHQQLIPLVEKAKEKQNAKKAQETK
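assay system = human UCH37 enzyme supplied as purified proteasome complex | amount = proteasome at 0.15 nM in the dispensed enzyme solution | schedule = 30 min compound-proteasome preincubation then 25 min substrate reaction, room temperature | measured by = fluorescence, ex 355 nm, em 460 nm | benchmarks = no-proteasome wells (full inhibition) and compound-free wells (no inhibition)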
SUMO Mot1 rescue = yeast Mot1-301 growth rescue at high temperature, primary screen, SUMOylation pathway inhibitor project, S. cerevisiae, ATP luminescence, 38.5C. actives 1% (n = 320,000). AID 2716, 2010. S. cerevisiae Mot1-301 growth rescue; percent above DMSO median, 100 means doubled. growth rescue, % at 18.8 µM;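 active = every valid replicate shows activation above 250% relative to neutral control wells; inactive = the rest, any valid replicate at or below 250%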;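 also: OY570 slx delta 5 strain wells were the positive control but not used for scaling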
Efflux pump inh = inhibitors of Candida efflux pumps in yeast, primary screen, S. cerevisiae, Nile Red, multiplex; S. cerevisiae Candida pump triplex; inhibition, % at 10 µM; actives 0.44% (n = 330,000);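 active = plate passing quality check with inhibition over a set limit, or well fluorescence over plate mean plus 4 SD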;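 also: Nile Red retained in pooled yeast measured as flow cytometry median fluorescence; 0% = buffer negative control and 100% = Enniatin B positive control; higher means more Nile Red kept so more efflux inhibition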
RTF Ca sens act = cardiac RTF calcium sensitivity activators, primary screen, biochemical, IANBD-TnC fluorescence, EC20 calcium | Troponin I, cardiac muscle (Homo sapiens) + Troponin T, cardiac muscle (Homo sapiens) + … | IANBD-labeled TnC RTF fluorescence at EC20 calcium; 0% EC20 calcium, 100% full calcium | activation, % at 7.2 µM | actives 0.24% (n = 340,000) | AID 493008, 2010;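 active = activation above the mean over all tested compounds plus 3 SD, cut at about 30% in these data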;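 also: rise in fluorescence read as greater calcium sensitivity of cardiac thin filaments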
Cardiac RTF inh = cardiac RTF calcium sensitivity inhibitors, primary screen, biochemical, IANBD-TnC fluorescence, EC70 calcium; IANBD-labeled cardiac RTF, Ca2+ fluorescence; inhibition, % at 7.15 µM; actives 0.12% (n = 340,000); AID 493244, 2011;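 active = inhibition above the mean inhibition of all tested compounds plus 3 SD, cut at about 17% in these data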;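 also: assay run at fixed EC70 calcium of 1.6 mM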
ARNT-TACC3 inh = disruptors of ARNT/TACC3 protein interaction, primary screen, biochemical, AlphaScreen, single concentration; actives 0.66% (n = 390,000); Transforming acidic coiled-coil-containing protein 3 (Homo sapiens), Q9Y6A5; AlphaScreen His-ARNT PAS-B/GST-TACC3 binding, luminescence; TACC3 fragment carries E629A point mutation; inhibition, % at 9.99 µM;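 active = mean inhibition of replicates at least 50% and at least half of replicates each reaching 50%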;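 also: 0% = complete ARNT plus TACC3 wells and 100% = ARNT alone without TACC3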
Yeast Mot1 SUMO = growth restoration of Mot1-301 yeast on galactose, dose response, SUMO pathway inhibitor project, whole organism, S. cerevisiae, ATP luminescence, cherry-picked samples; shares compounds with SUMO Mot1 rescue; S. cerevisiae Mot1-301 galactose growth, 24 h; -100 = growth of slx-deleted rescue strain; growth activity, percent, % at 42 µM; 2,300 tested, under 10 active; AID 493004, 2010;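 active = Signal drops as the depositor expects, and the fitted half-maximal dose is no more than ten times the top valid tested dose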;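 also: more negative values mean stronger growth rescue toward the control strain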
An asterisk follows results filed as active; · = no result given; + = active, no number. Only some compounds are listed: those with a hit (about 2.1% of all), similar ones and a draw of the others.

SMILES	UCH37 inh	SUMO Mot1 rescue	Efflux pump inh	RTF Ca sens act	Cardiac RTF inh	ARNT-TACC3 inh	Yeast Mot1 SUMO
CC(=NNC(=O)CCCNc1ccc(C)cc1)c1ccccn1	5	·	·	·	·	·	·
CC(C)(C)C1c2[nH]c3ccccc3c2CCN1Cc1cccc(OCCO)c1 (stereo not drawn)	-17	710*	0	2	-7	3	0
Cc1cccn2c(=O)c(C=NO)c(NCc3ccccc3)nc12	-33	·	·	·	·	·	·
C=CCNC(=S)NN=C(C)c1cccc(NC(C)=O)c1	5	·	·	·	·	·	·
Cc1cccc(NC(=S)NCc2ccco2)c1C	2	619*	0	-1	-6	-15	0
O=C1CC(c2ccco2)CC2=C1C=Nc1ccccc1N2 (stereo not drawn)	2	-17	0	-4	-18	16	·
Cc1ccc(N(CC(=O)NC2CCCC2)C(=O)CCC(=O)Nc2ccccn2)cc1C	6	439*	0	-6	-14	1	0
CC1CC(N(C(=O)c2ccccc2Cl)c2ccccc2)c2ccccc2N1 (stereo not drawn)	4	453*	0	2	-6	-6	1
Cc1cc(C)n(CCCNC(=O)CN(C)S(=O)(=O)c2ccc(Cl)cc2)n1	2	817*	0	2	9	-2	0
Cn1cc(Br)c(C(=O)Nc2nccs2)n1	4	626*	0	1	-1	-1	0
Cc1cccc(C=NN2CCN(c3ccccc3)CC2)c1	2	·	·	·	·	·	·
Oc1ccc(C2=CSC3=NCCN23)cc1O	2	718*	0	-5	-4	-2	0
CC1CC(C)CN(c2ncc3c(n2)CC(c2ccccc2Cl)CC3=O)C1 (stereo not drawn)	·	-17	0	2	2	3	·
O=C(NCCc1c[nH]c2ccccc12)c1cc(S(=O)(=O)N2CCCCC2)ccc1N1CCOCC1	4	449*	0	2	1	2	0
COc1cccc(NC(=S)NC(=O)c2cncc(Br)c2)c1	5	983*	0	2	-10	7	-1
Cn1c(=O)c2c(ncn2CC(=O)N2CCCCCC2)n(C)c1=O	-2	+	0	-5	6	-10	0
COc1ccc2c(C=NNS(=O)(=O)c3ccc(C)cc3)c[nH]c2c1	0	·	·	·	·	·	·
N/C(=N\N=Cc1ccnc2ccccc12)SC1CC(=O)N(c2ccc(Br)cc2)C1=O (stereo not drawn)	0	·	·	·	·	·	·
C(=NNC1=Nc2cccc3cccc1c23)c1ccccn1	9	·	·	·	·	·	·
COc1ccc(OC)c(CCNC(=O)c2ccc3c(c2)N(Cc2ccc(F)cc2)CCS3)c1	-78	365*	0	5	-7	20	0
COC(=O)N/N=C/c1cc(Br)ccc1O	·	-13	0	8	-3	-9	·
CC1C(=O)NN=C1C(=O)NN=Cc1ccco1 (stereo not drawn)	3	·	·	·	·	·	·
CCn1nc(C(=O)OCc2cccc(S(=O)(=O)N(C)C)c2)c2ccccc2c1=O	·	850*	0	-2	-2	-8	-1
CN(CC(=O)Nc1cccc(F)c1)CC(=O)Nc1cccc(S(N)(=O)=O)c1	1	740*	0	3	-9	-4	0
c1ccc2cc(C3CCCCC3)ncc2c1	·	738*	0	-7	3	-12	0
SMILES	UCH37 inh	SUMO Mot1 rescue	Efflux pump inh	RTF Ca sens act	Cardiac RTF inh	ARNT-TACC3 inh	Yeast Mot1 SUMO
COc1ccc(C(=O)N/C(=C\c2cn(C)c3ccccc23)C(=O)OCCN(C)C)cc1	11	507*	0	-2	5	7	0
O=C(CCC(=O)Nc1ccc(Br)cc1)NN=Cc1cc([N+](=O)[O-])ccc1O	4	·	·	·	·	·	·
CC(=NNC(=O)c1cc(C)nc2ccccc12)c1cccs1	6	·	·	·	·	·	·
O=C(NCCc1ccccc1)C1CCCN1S(=O)(=O)c1ccc(Cl)cc1 (stereo not drawn)	4	7	0	2	-2	0	·
O=C(CCN1CCN(c2ccccc2)CC1)Nc1ccc(Cl)cc1	2	·	0	7	-3	-1	·
COc1ccccc1NC(=O)CC1S/C(=N/N=C2CCCc3ccccc32)NC1=O (stereo not drawn)	4	·	·	·	·	·	·
Cc1sc2ncnc(SCC(=O)N3CCCCC3)c2c1C	2	281	0	6	-4	·	·
CCN1C(=O)c2cccc3cccc1c23	-9	-1	0	13	-8	8	·
COc1ccccc1N1CCN(CCN2C(=O)C3CCCCN3C2=O)CC1 (stereo not drawn)	1	454*	0	6	-1	-6	0

High-throughput results deposited in PubChem BioAssay by several laboratories.
